{
  "source": "PubChem BioAssay AID624466",
  "about": "(The Scripps Research Institute Molecular Screening Center, 2012)",
  "note": "The whole screen tested about 360,000 compounds, of which about 5,400 (1.5%) were called active.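 The calls were made as follows: active = inhibition above a per-plate cutoff, the mean inhibition of test compounds on that plate plus 3 SD (cut at about 49% in these data); inactive = the rest.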 Shown is part of a subset that was picked to be rich in actives.",
  "data": [
    {"molecular_target": "Trace amine-associated receptor 1 (Homo sapiens) (UniProt Q96RJ0)", "sequence (Q96RJ0 whole entry, looked up, the tested form may be a part)": "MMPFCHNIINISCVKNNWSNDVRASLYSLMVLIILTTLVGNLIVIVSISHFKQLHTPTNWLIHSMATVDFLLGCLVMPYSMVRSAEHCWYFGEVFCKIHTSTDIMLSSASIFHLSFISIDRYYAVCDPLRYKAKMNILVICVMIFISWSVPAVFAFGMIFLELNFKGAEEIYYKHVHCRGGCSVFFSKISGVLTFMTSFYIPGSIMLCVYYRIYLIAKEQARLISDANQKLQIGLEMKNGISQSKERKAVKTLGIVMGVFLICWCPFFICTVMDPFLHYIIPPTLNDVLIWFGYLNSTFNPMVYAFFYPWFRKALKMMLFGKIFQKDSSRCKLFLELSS", "assay": "human TAAR1 antagonists, primary screen, Fluo-8 calcium fluorescence, CHO RD-HGA16 cells (AID 624466);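 also: 0% = DMSO plus EC80 beta-PEA response and 100% = DMSO alone without agonist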", "conditions": "CHO RD-HGA16 TAAR1, Fluo-8 calcium fluorescence, antagonist; at 3 µM; active compounds read high", "summary_of_the_method": "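Test system – hTAAR1-expressing CHO RD-HGA16 cells, Gα16-coupled · Reagent – β-PEA at EC80 concentration, post-compound challenge · Compound dosing – 3 µM, single point · Timing – 140 s kinetic read after compound, 140 s after agonist · Detection – Fluo-8 intracellular calcium dye fluorescence, real-time kinetic reads · Control set – DMSO and EC80 PEA controls · Repeats – n of 1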", "values": [
      {"molecule": "COc1ccccc1N1CCN(C(=O)Cn2nnc(-c3cccs3)n2)CC1", "inhibition": "2.09% (inactive)"},
      {"molecule": "Cc1ccc(C)c(NS(=O)(=O)c2c(C)[nH]c(C)c2C(=O)N2CCCCC2)c1", "inhibition": "-30.8% (inactive)"},
      {"molecule": "COC(=O)C1=C(C)N(Cc2cccc(C(F)(F)F)c2)C(=NCc2ccccc2)NC1c1ccc(Cl)cc1", "note": "(stereo unspecified)", "inhibition": "46% (inactive)"},
      {"molecule": "COc1ccc(N(CC(=O)N/N=C/c2cccs2)S(=O)(=O)c2ccc(OC)c(OC)c2)cc1", "inhibition": "69.2% (active)"},
      {"molecule": "COC(=O)c1cc(NC(=O)c2cccnc2)ccc1N1CCOCC1", "inhibition": "-22% (inactive)"},
      {"molecule": "CN(C)C(=O)N1CCN(C(=O)[C@@H](Cc2ccccc2)NC(=O)[C@H]2O[C@@H](n3ccc(N)nc3=O)[C@H](O)[C@@H]2O)CC1", "inhibition": "-11.3% (inactive)"},
      {"molecule": "COC(=O)COc1ccc(S(=O)(=O)N2CCOCC2)cc1", "inhibition": "-11.5% (inactive)"},
      {"molecule": "Cc1ccc2oc(=O)ccc2c1", "inhibition": "2.03% (inactive)"},
      {"molecule": "O=C1/C(=C\\c2ccc([N+](=O)[O-])cc2)CS(=O)(=O)C/C1=C/c1ccc([N+](=O)[O-])cc1", "inhibition": "36.7% (inactive)"},
      {"molecule": "O=C(c1ccc(O)cc1)c1ccc(C(=O)O)c(C(=O)O)c1", "inhibition": "17.8% (inactive)"},
      {"molecule": "Cc1c(C(=O)NCc2ccc(C#N)cc2)sc(=O)n1Cc1ccc(C(=O)N(C)C)cc1", "inhibition": "0.09% (inactive)"},
      {"molecule": "CCOc1ccc(N(C)S(=O)(=O)c2cnc[nH]2)cc1", "inhibition": "-13.2% (inactive)"},
      {"molecule": "CN1CCCc2nc(-c3ccccc3)ccc21", "inhibition": "-0.46% (inactive)"},
      {"molecule": "COc1ccc(OC)c2[nH]c(=O)c(CCNC(=O)C(C)(C)C)cc12", "inhibition": "-17% (inactive)"},
      {"molecule": "O=C(Nc1cccc(F)c1)c1coc(=O)c(Br)c1", "inhibition": "-5.62% (inactive)"},
      {"molecule": "CC(NC(=O)c1ccccc1SCC(=O)N1CCCC1)c1ccccc1", "note": "(stereo unspecified)", "inhibition": "-4.95% (inactive)"},
      {"molecule": "Cc1nc(NC(=O)C(C)(C)C)sc1[N+](=O)[O-]", "inhibition": "-6.34% (inactive)"},
      {"molecule": "CC(=O)N(C)c1ccc(NC(=O)Nc2cccc3ccccc23)cc1", "inhibition": "-1.56% (inactive)"},
      {"molecule": "NC(N)=N/N=C/c1ccc(OCc2ccc(Cl)cc2Cl)cc1", "inhibition": "73.3% (active)"},
      {"molecule": "Cc1ccccc1C(=O)N[C@H](C(=O)N1CCC[C@H]1C(=O)NCc1ccccc1)C(C)C", "inhibition": "14.4% (inactive)"},
      {"molecule": "COc1cccc(C=CC(=O)C=CC=Cc2ccccc2)c1", "inhibition": "-24.3% (inactive)"},
      {"molecule": "COc1ccc(OC)c(Nc2nc3ccccc3n3cnnc23)c1", "inhibition": "-3.9% (inactive)"},
      {"molecule": "CN(C)S(=O)(=O)c1cccc(NC(=O)COc2ccc3ccccc3c2)c1", "inhibition": "30.8% (inactive)"},
      {"molecule": "CN(Cc1ccccc1)C(=O)[C@@H]1CCCN1C(=O)[C@@H]1CCCN1C(=O)c1c(F)cccc1F", "inhibition": "-1.21% (inactive)"},
      {"molecule": "Cc1ccc(-c2nn(-c3ccccc3)cc2C(=O)NCCCN2CCCC2=O)cc1", "inhibition": "-7.1% (inactive)"},
      {"molecule": "CCN=C1SC(CC(=O)Nc2ccc(C)cc2)C(=O)N1CC", "note": "(stereo unspecified)", "inhibition": "57.5% (active)"},
      {"molecule": "Cc1cc(C)cc(N(CC(=O)NCC2CCCO2)S(=O)(=O)c2c(C)noc2C)c1", "note": "(stereo unspecified)", "inhibition": "-14.5% (inactive)"},
      {"molecule": "CN(CCO)C(=O)c1nc[nH]c1C(=O)N(C)Cc1ccccc1", "inhibition": "-10.4% (inactive)"},
      {"molecule": "OC(CNCCc1ccc(Cl)cc1Cl)COc1ccccc1", "note": "(stereo unspecified)", "inhibition": "52.8% (active)"},
      {"molecule": "O=C1c2ccccc2S(=O)(=O)N1CC(O)Cn1c2ccccc2c2ccccc21", "note": "(stereo unspecified)", "inhibition": "62.3% (active)"},
      {"molecule": "CCOc1ccc(OCc2ccc(C(=O)Nc3cccc(C)n3)o2)cc1", "inhibition": "16.1% (inactive)"},
      {"molecule": "CCN(CC(=O)Nc1ccc2c(c1)OCO2)S(=O)(=O)c1ccccc1", "inhibition": "7.44% (inactive)"},
      {"molecule": "COc1ccc(NC(=O)c2cc(-c3ccc(C)o3)nc3ccccc23)cc1", "inhibition": "57.4% (active)"},
      {"molecule": "N#C/C(=C/c1ccc(N2CCCCC2)o1)C(=O)NCCc1c[nH]c2ccccc12", "inhibition": "57.6% (active)"},
      {"molecule": "CCOC(=O)c1cccc(NC(=O)CN(c2ccc(C)cc2)S(=O)(=O)c2c(C)noc2C)c1", "inhibition": "72.2% (active)"},
      {"molecule": "COC(=O)N1Cc2ccnnc2CC1c1ccccc1Br", "note": "(stereo unspecified)", "inhibition": "-6.91% (inactive)"},
      {"molecule": "COC(=O)Cc1nnn2c1[C@H](C)[C@H](c1ccccc1Br)OCC2", "inhibition": "73.5% (active)"},
      {"molecule": "Cc1ccc(C(=O)N/C(=C\\c2ccc(F)cc2)C(=O)NCCN2CCOCC2)cc1", "inhibition": "0.72% (inactive)"},
      {"molecule": "Cc1ccc(CNC(=O)c2cccnc2Cl)cc1", "inhibition": "0.77% (inactive)"},
      {"molecule": "O=C1NC[C@H](CCCCN2C[C@H](Cc3ccc(O)cc3)N(CCc3ccccc3)C(=O)C2=O)N(CCc2ccccc2)C1=O", "inhibition": "5.71% (inactive)"},
      {"molecule": "CC(C)C[C@@H](COCc1ccc(Cl)cc1)N1CCN(C(=O)c2ccc(Cl)cc2Cl)CCC1=O", "inhibition": "15.1% (inactive)"},
      {"molecule": "O=C(NCCN1CCOCC1)c1ccccc1N1C(=O)[C@@H]2Cc3c([nH]c4ccccc34)C(c3cccc(Cl)c3)N2C1=O", "note": "(stereo partly specified)", "inhibition": "68.8% (active)"},
      {"molecule": "NC(=O)c1oc2ccccc2c1NC(=O)Cc1ccccc1", "inhibition": "7.4% (inactive)"},
      {"molecule": "Cc1cccc(C(=O)Nc2ccc(Oc3cnccn3)cc2)c1", "inhibition": "-6.75% (inactive)"},
      {"molecule": "Cc1cccc(NC(=S)NCCc2ccc(Cl)cc2)c1C", "inhibition": "-16.5% (inactive)"},
      {"molecule": "CCCCC[C@H](C)N1C[C@@H](COCc2ccccc2)Oc2cc(N3CC[C@@H](N(C)C)C3)ccc2S1(=O)=O", "inhibition": "-6.02% (inactive)"},
      {"molecule": "COc1ccc(NC(=O)C2=C(C)NC(=O)NC2c2ccccc2[N+](=O)[O-])cc1", "note": "(stereo unspecified)", "inhibition": "1.55% (inactive)"},
      {"molecule": "O=C(NCCCc1ccccc1)C(=O)c1c[nH]c2ccccc12", "inhibition": "-6.38% (inactive)"},
      {"molecule": "COCCn1c(C)cc(C(=O)CSc2nnc(C3CC3)n2C2CC2)c1C", "inhibition": "10.2% (inactive)"},
      {"molecule": "COc1cccc(-c2nc3nc(C)cc(C)n3c2NC2CCCCC2)c1", "inhibition": "-7.98% (inactive)"},
      {"molecule": "O=C(Nc1ccccc1)c1nnsc1S(=O)(=O)c1ccc(Cl)cc1", "inhibition": "59.8% (active)"},
      {"molecule": "O=C(NN=Cc1ccccc1O)NN=Cc1ccccc1O", "inhibition": "53.9% (active)"},
      {"molecule": "CC(=O)Nc1ccc(NC(=O)CCN2C(=O)C3CC=CCC3C2=O)cc1", "note": "(stereo unspecified)", "inhibition": "-7.1% (inactive)"},
      {"molecule": "Cn1cnc2c1c(=O)n(Cc1c(Cl)cccc1Cl)c(=O)n2C", "inhibition": "-4.09% (inactive)"},
      {"molecule": "COC(=O)[C@H](CC(C)C)NS(=O)(=O)c1c(F)cccc1F", "inhibition": "-8.02% (inactive)"},
      {"molecule": "COc1ccc(C(=O)Nc2cccc(NC(=O)c3ccc(OC)cc3OC)n2)c(OC)c1", "inhibition": "64.8% (active)"}
    ]}
  ]
}
